Assay results published in PMC5248591 (Journal of Clinical Pharmacology, 2016).
Where “and” joins values, the source holds several entries; their conditions need not be identical. Identical values can stand only once. Like-named read-outs stand apart in the source and are kept apart here.

What was measured:
relapsed CLL = conditions: cited from earlier work
[1] = SAD study: plasma and urine pharmacokinetics after a single oral dose; format: in vivo, human; conditions: for Ae0‐96 / fe0‐96: urine, mean (SD); for Tmax / half-life / Cmax / AUC(0-t): human, plasma
[2] = format: in vivo, human; conditions: for Fluctuation / Ae0‐24 / fe0‐24 / t1/2 / Cmax: mean (SD); for Ae0‐24 / fe0‐24: urine; for CL renal: urine and plasma
[3] = system: BCR/LYN‐mediated pSYK Y352; test: BCR signaling specificity control, pSYK Y352 in B cells, whole blood; format: cell-based, human
[4] = system: PMA/PKC‐induced B‐cell activation; test: PMA‐induced B‐cell activation; format: cell-based, human
[5] = system: fMLP‐mediated basophil degranulation; test: fMLP‐induced basophil degranulation; format: cell-based, human
[6] = system: PMA/PKC‐mediated pERK Y204; test: PMA‐induced pERK Y204 in B cells, specificity control, whole blood; format: cell-based, human; conditions: SAD 200‐ and 300‐mg cohorts combined
[7] = system: CD3/CD28‐induced T‐cell activation (ZAP70‐dependent); test: T‐cell activation; format: cell-based, human; conditions: MAD, steady state after 10 once‐daily doses
[8] = system: PMA‐induced T‐cell activation (PKC‐dependent); test: T‐cell activation; format: cell-based, human; conditions: MAD, steady state after 10 once‐daily doses
[9] = Safety and tolerability, MAD study; format: in vivo, human
[10] = system: FcγR‐mediated DC activation; test: Dendritic cell activation by opsonized sheep red blood cells; format: cell-based, human; conditions: immature DCs from healthy donors, in vitro
Method in brief: (§1)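 Cells (0.5 × 10⁶/well) were preincubated 1 h with test compound, then stimulated overnight with 1 μg/mL LPS or antibody-opsonized sheep RBCs. CD80/86 and MHCII were read by flow cytometry; values are % of vehicle, n = 5.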

[11] = system: LPS‐induced DC activation; test: Dendritic cell activation by LPS; format: cell-based, human; conditions: in vitro; 1 μM in Figure 5C
Method in brief: as §1

[12] = system: opRBC‐induced (FcγR) neutrophil ROS generation; test: Neutrophil oxidative burst induced by opRBC in whole blood in vitro; format: cell-based, human
PMA‐induced pERK Y204 = test: Rat whole blood phospho‐flow: PMA‐induced pERK Y204; format: cell-based; conditions: 5 μM
hind‐paw inflammation = conditions: rat CIA, p < 0.05, cited from earlier work
ZAP70 = conditions: read-out: ZAP70 IC50; purified kinase assay; cited from earlier work
[13] = Safety and tolerability, SAD study
[14] = SAD 200‐ and 300‐mg cohorts combined
[15] = MAD, all dose levels, data not shown

SMILES: c1cn2cc(-c3ccc4cn[nH]c4c3)nc(Nc3ccc(N4CCOCC4)cc3)c2n1 [GS9973]
- Duration of response (relapsed CLL; majority of responding patients): greater than 6 months
- patients achieving decreased adenopathy (relapsed CLL; phase 2, relapsed CLL): 94.5%
- patients having experienced a partial response (relapsed CLL; phase 2, relapsed CLL): 61.5%

SMILES: CC(=O)O.NC(=O)c1cnc(N[C@@H]2CCCC[C@@H]2N)nc1Nc1cccc(-n2nccn2)c1 [PRT062607, 4‐((3‐(2H‐1,2,3‐triazol‐2‐yl)phenyl)amino)‐2‐(((1R,2S)‐2‐aminocyclohexyl)amino)pyrimidine‐5‐carboxamide acetate]
- Intersubject variability (%CV) of Cmax and AUClast ([1]; SAD, 6 out of 7 dose cohorts): < 40%
- Ae0‐96 ([1]; SAD, single oral 30 mg): 0.4 (0.3) mg
- fe0‐96 ([1]; SAD, single oral 30 mg): 1.5 (0.9) %
- Ae0‐96 ([1]; SAD, single oral 100 mg): 2.4 (0.5) mg
- fe0‐96 ([1]; SAD, single oral 100 mg): 2.4 (0.5) %
- Ae0‐96 ([1]; SAD, single oral 200 mg): 4.3 (0.8) mg
- fe0‐96 ([1]; SAD, single oral 200 mg): 2.2 (0.4) %
- Ae0‐96 ([1]; SAD, single oral 300 mg): 7.0 (2.0) mg
- fe0‐96 ([1]; SAD, single oral 300 mg): 2.3 (0.7) %
- Ae0‐96 ([1]; SAD, single oral 400 mg): 20.2 (14.3) mg
- fe0‐96 ([1]; SAD, single oral 400 mg): 5.1 (3.6) %
- Tmax ([1]; oral): 1 to 4 h
- half-life ([1]; oral): 57 to 94 h
- Cmax ([1]; po, 3 mg): 1.5 ng/mL
- Tmax ([1]; po, 3 mg): 1 h
- AUC(0-t) ([1]; po, 10 mg): 150 ng·h/mL
- Cmax ([1]; po, 10 mg): 10.5 ng/mL
- Tmax ([1]; po, 10 mg): 1 h
- half-life ([1]; po, 10 mg): 57.1 h
- AUC(0-t) ([1]; po, 30 mg): 878 ng·h/mL
- Cmax ([1]; po, 30 mg): 42.9 ng/mL
- Tmax ([1]; po, 30 mg): 1 h
- half-life ([1]; po, 30 mg): 56.7 h
- AUC(0-t) ([1]; po, 100 mg): 5400 ng·h/mL
- Cmax ([1]; po, 100 mg): 263 ng/mL
- Tmax ([1]; po, 100 mg): 2 h
- half-life ([1]; po, 100 mg): 69.8 h
- AUC(0-t) ([1]; po, 200 mg): 13700 ng·h/mL
- Cmax ([1]; po, 200 mg): 629 ng/mL
- Tmax ([1]; po, 200 mg): 2 h
- half-life ([1]; po, 200 mg): 77.2 h
- AUC(0-t) ([1]; po, 300 mg): 11800 ng·h/mL
- Cmax ([1]; po, 300 mg): 558 ng/mL
- Tmax ([1]; po, 300 mg): 2.1 h
- half-life ([1]; po, 300 mg): 93.8 h
- AUC(0-t) ([1]; po, 400 mg): 22300 ng·h/mL
- Cmax ([1]; po, 400 mg): 996 ng/mL
- Tmax ([1]; po, 400 mg): 4 h
- half-life ([1]; po, 400 mg): 65.1 h
- Fluctuation ([2]; MAD day 10, 11 mg once daily): 90.7 (43.9) %
- Tmax ([2]; MAD day 10, 11 mg once daily, median (min, max)): 1.5 (0.5, 2.0) Hours
- Ae0‐24 ([2]; MAD day 10, 11 mg once daily): 0.4 (0.1) mg
- fe0‐24 ([2]; MAD day 10, 11 mg once daily): 3.3 (1.3) %
- Fluctuation ([2]; MAD day 10, 33 mg once daily): 88.0 (15.9) %
- Tmax ([2]; MAD day 10, 33 mg once daily, median (min, max)): 1.5 (1.0, 2.1) Hours
- Ae0‐24 ([2]; MAD day 10, 33 mg once daily): 1.3 (0.0) mg
- fe0‐24 ([2]; MAD day 10, 33 mg once daily): 4.0 (0.1) %
- Fluctuation ([2]; MAD day 10, 66 mg once daily): 98.8 (24.1) %
- t1/2 ([2]; MAD day 10, 66 mg once daily): 61.3 Hours and 61.3 (10.2) Hours
- Tmax ([2]; MAD day 10, 66 mg once daily, median (min, max)): 4.0 (2.0, 4.0) Hours
- Ae0‐24 ([2]; MAD day 10, 66 mg once daily): 3.7 (0.6) mg
- fe0‐24 ([2]; MAD day 10, 66 mg once daily): 5.6 (1.0) %
- Fluctuation ([2]; MAD day 10, 110 mg once daily): 92.8 (30.7) %
- t1/2 ([2]; MAD day 10, 110 mg once daily): 75.3 Hours and 75.3 (11.2) Hours
- Tmax ([2]; MAD day 10, 110 mg once daily, median (min, max)): 3.0 (3.0, 6.0) Hours
- Ae0‐24 ([2]; MAD day 10, 110 mg once daily): 6.96 (1.7) mg
- fe0‐24 ([2]; MAD day 10, 110 mg once daily): 6.3 (1.5) %
- intersubject variability (CV%) for exposure parameters ([2]; MAD steady state, all dose cohorts): ≤ 45%
- steady state achieved ([2]; MAD, trough levels days 4, 7, 8, 9, 10): ≤ 7 days
- Tmax ([2]; human, plasma, oral): 1.5 to 4 h
- AUC ([2]; human, plasma, oral, 11 mg): 507 ng·h/mL
- Cmax ([2]; human, plasma, oral, 11 mg, MAD day 10, 11 mg once daily): 32.6 ng/mL
- AUC ([2]; human, plasma, oral, 33 mg): 1810 ng·h/mL
- Cmax ([2]; human, plasma, oral, 33 mg, MAD day 10, 33 mg once daily): 118 ng/mL
- AUC ([2]; human, plasma, oral, 66 mg): 4630 ng·h/mL
- Cmax ([2]; human, plasma, oral, 66 mg, MAD day 10, 66 mg once daily): 317 ng/mL
- AUC ([2]; human, plasma, oral, 110 mg): 8490 ng·h/mL
- Cmax ([2]; human, plasma, oral, 110 mg, MAD day 10, 110 mg once daily): 557 ng/mL
- CL renal ([2]; human, oral, 11 mg): 0.2 mL/min/kg
- CL renal ([2]; human, oral, 33 mg): 0.2 mL/min/kg
- CL renal ([2]; human, oral, 66 mg): 0.2 mL/min/kg
- CL renal ([2]; human, oral, 110 mg): 0.2 mL/min/kg
- inhibition of BCR‐mediated pSYK Y352 [3, 14]: No consistent inhibition
- inhibition of LYN‐mediated pSYK ([3]; SAD study, versus plasma concentration): No concentration‐dependent inhibition
- effect on PMA stimulation (SYK‐independent) [4, 15]: no effect
- inhibition of PMA‐induced B‐cell activation [4, 14]: no inhibition
- effect on fMLP stimulation (SYK‐independent) [5, 15]: no effect
- inhibition of fMLP‐mediated basophil degranulation [5, 14]: No inhibition
- inhibition of PMA‐mediated pERK Y204 [6]: No consistent inhibition
- effect on CD3/CD28‐induced T‐cell activation [7]: no effect
- effect on PMA‐induced T‐cell activation [8]: no effect
- serious adverse events ([9]; 11 to 110 mg once daily for 10 days): no SAEs
- AEs considered by the investigator related to the study drug ([9]; 71 of 96 AEs): 74%
- number of AEs reported ([9]; all PRT062607 doses): 96
- subjects reporting AEs ([9]; all PRT062607 doses (13 subjects)): 54.2%
- effect on FcγR‐mediated (opRBC) DC activation, surface CD80/86 and MHCII [10]: inhibited
- inhibition of LPS‐induced DC activation [11]: No inhibition
- opRBC‐induced ROS formation, concentration‐dependent ([12]; replicate experiments, different donors): inhibited
- opRBC‐induced ROS generation ([12]; whole blood pretreated with 4 μM): completely abrogated
- inhibition of PMA‐induced pERK Y204 (PMA‐induced pERK Y204): inability
- % inhibition hind paw inflammation (hind‐paw inflammation; 10 mg/kg): 55%
- % inhibition hind paw inflammation (hind‐paw inflammation; 15 mg/kg): 90%
- IC50 (ZAP70): 1050 nM
- overall safety and tolerability ([13]; SAD and MAD, entire range of doses): safe and well tolerated
- serious adverse events ([13]; SAD, 3 to 400 mg): no serious adverse events
- number of reported TEAEs ([13]; SAD, 200‐mg dose group): 15
- subject incidence of TEAEs ([13]; SAD, 200‐mg dose group): 67%
- number of reported TEAEs ([13]; SAD, 300‐mg dose group): 7
- subject incidence of TEAEs ([13]; SAD, 300‐mg dose group): 67%
- number of reported TEAEs ([13]; SAD, 400‐mg dose group): 3
- subject incidence of TEAEs ([13]; SAD, 400‐mg dose group): 17%
- moderate intensity TEAEs (dizziness, headache, musculoskeletal pain) ([13]; SAD, all PRT062607 doses): 3
- subjects with abdominal pain ([13]; SAD, all PRT062607 doses): 3 subjects
- subjects with diarrhea ([13]; SAD, all PRT062607 doses): 3 subjects
- subjects with dizziness ([13]; SAD, all PRT062607 doses): 3 subjects
- subjects with headache ([13]; SAD, all PRT062607 doses): 6 subjects
- subjects with nausea ([13]; SAD, all PRT062607 doses): 3 subjects
- subjects with rhinitis ([13]; SAD, all PRT062607 doses): 2 subjects
- number of TEAEs ([13]; SAD, all subjects receiving PRT062607): 37
- subjects reporting TEAEs ([13]; SAD, all subjects receiving PRT062607 (17/42)): 40%
